Laboratory results published in ChEMBL document CHEMBL1153749, “Flavonoids from the heartwood of the Thai medicinal plant Dalbergia parviflora and their effects on estrogenic-responsive human breast cancer cells” (2009).
The source made the active and inactive calls. The calls are words filed in the database; no cut-off is given here.

Tests used:
Type in all cases: functional
[1] = system: T47D; assay: Estrogenic activity in luciferase transfected human T47D cells assessed as drug level causing stimulation of cell proliferation equivalent to 10 pM estradiol by luciferase reporter gene assay
In short: (§1)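 Reporter assay in MCF-7 or T47D cells transiently transfected with luciferase. Compounds tested from 0.01 to 10 µM. Luciferase induction is expressed as the compound concentration equivalent to the 10 or 100 pM estradiol response. Values come from linear regression over at least five concentrations in quadruplicate.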

[2] = system: T47D; assay: Estrogenic activity in luciferase transfected human T47D cells assessed as drug level causing stimulation of cell proliferation equivalent to 100 pM estradiol by luciferase reporter gene assay; in short: as §1
[3] = system: T47D; assay: Estrogenic activity in human T47D cells assessed as drug level causing stimulation of cell proliferation equivalent to 10 pM estradiol after 96 hrs by alamar blue assay
In short: (§2)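 Cells seeded at 10^4 per well in phenol red-free RPMI with 5% DCC-treated FBS. Compounds added in DMSO (vehicle control 1% DMSO) for 96 h at 37 °C, 5% CO2, with serial estradiol dilutions run alongside. Alamar Blue for 3 h, fluorescence ex 530/em 590 nm. Estradiol-equivalent concentration fitted by linear regression from at least five concentrations in quadruplicate.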

[4] = system: MCF7; assay: Estrogenic activity in human MCF7 cells assessed as drug level causing stimulation of cell proliferation equivalent to 10 pM estradiol after 96 hrs by alamar blue assay; in short: as §2
[5] = system: MCF7; assay: Estrogenic activity in luciferase transfected human MCF7 cells assessed as drug level causing stimulation of cell proliferation equivalent to 10 pM estradiol by luciferase reporter gene assay; in short: as §1
[6] = system: MCF7; assay: Estrogenic activity in luciferase transfected human MCF7 cells assessed as drug level causing stimulation of cell proliferation equivalent to 100 pM estradiol by luciferase reporter gene assay; in short: as §1
[7] = system: MCF7; assay: Estrogenic activity in human MCF7 cells assessed as drug level causing stimulation of cell proliferation equivalent to 100 pM estradiol after 96 hrs by alamar blue assay; in short: as §2
[8] = system: T47D; assay: Estrogenic activity in human T47D cells assessed as drug level causing stimulation of cell proliferation equivalent to 100 pM estradiol after 96 hrs by alamar blue assay; in short: as §2

| Structure (SMILES) | Activity [1] | Activity [2] | Activity [3] | Activity [4] | Activity [5] | Activity [6] | Activity [7] | Activity [8] |
| --- | --- | --- | --- | --- | --- | --- | --- | --- |
| O=C1C[C@@H](c2ccc(O)cc2)Oc2cc(O)ccc21 [LIQUIRTIGENIN] | 0.01 µM | 5.9 µM | 0.64 µM | 0.1 µM | 0.01 µM | 0.01 µM | 0.65 µM | >100 µM |
| COc1ccc(-c2coc3cc(O)cc(O)c3c2=O)cc1O [PRATENSEIN] | >100 µM | >100 µM | 6.4 µM | 4.5 µM | >100 µM | >100 µM | 50.4 µM | >100 µM |
| O=C1C[C@@H](c2ccccc2)Oc2cc(O)cc(O)c21 [PINOCEMBRIN] | >100 µM | >100 µM | 7.6 µM | 17 µM | >100 µM | >100 µM | >100 µM | >100 µM |
| COc1ccc([C@@H]2COc3cc(O)ccc3C2)c(O)c1 | >100 µM | >100 µM | 0.02 µM | >100 µM | >100 µM | >100 µM | >100 µM | 0.2 µM |
| COc1ccc(-c2coc3cc(O)cc(O)c3c2=O)cc1 [BIOCHANIN] | 0.01 µM | 0.01 µM | 0.3 µM | 0.3 µM | >100 µM | >100 µM | 3.8 µM | 0.5 µM |
| COc1ccc([C@@H]2COc3cc(O)ccc3C2)c(OC)c1O | 6.3 µM | >100 µM | 0.4 µM | >100 µM | 0.9 µM | 7.8 µM | >100 µM | 6.4 µM |
| COc1ccc(C2COc3cc(O)ccc3C2=O)cc1O (stereo unspecified) | 6 µM | >100 µM | >100 µM | 24.5 µM | >100 µM | >100 µM | >100 µM | >100 µM |
| COc1cc(O)ccc1-c1coc2cc(O)cc(O)c2c1=O [THERALIN] | >100 µM | >100 µM | 1.7 µM | 0.6 µM | 0.01 µM | 0.4 µM | >100 µM | >100 µM |
| COc1cc2c(cc1O)C1c3ccc(O)cc3OCC1O2 (racemic) | inactive | inactive | inactive | inactive | inactive | inactive | inactive | inactive |
| O=c1c(-c2ccc(O)cc2)coc2cc(O)cc(O)c12 [GENISTEIN] | 0.01 µM | 0.6 µM | 0.01 µM | 0.01 µM | 0.01 µM | 0.01 µM | 0.11 µM | 0.08 µM |
| O=C1c2c(O)cc(O)cc2O[C@H](c2ccccc2)[C@H]1O | inactive | inactive | inactive | inactive | inactive | inactive | inactive | inactive |
| COc1ccc([C@H]2COc3cc(O)cc(O)c3C2=O)cc1O | 1.3 µM | >100 µM | 0.5 µM | 2.9 µM | 0.6 µM | 2.7 µM | >100 µM | 5.7 µM |
| COc1c(O)cc2occ(-c3ccc(O)cc3)c(=O)c2c1O [TECTORIGENIN] | 1.4 µM | 2.2 µM | 0.3 µM | 0.5 µM | >100 µM | >100 µM | 2.7 µM | 6.9 µM |
| COc1ccc(-c2coc3cc(O)ccc3c2=O)cc1 [FORMONONETIN] | 0.01 µM | 0.01 µM | 0.03 µM | >100 µM | 0.01 µM | 0.01 µM | >100 µM | >100 µM |
| COc1ccc(C2COc3c(ccc(O)c3O)C2)c(OC)c1O (stereo unspecified) | inactive | inactive | inactive | inactive | inactive | inactive | inactive | inactive |
| COc1cc(O)ccc1C/C=C/c1ccc(O)cc1 [XENOGNOSIN] | 0.01 µM | 5.7 µM | 0.7 µM | 0.1 µM | >100 µM | >100 µM | 4.6 µM | >100 µM |
| COc1ccc(-c2coc3cc(O)ccc3c2=O)c(OC)c1 [2'-METHOXYFORMONETIN] | 1.8 µM | 6.2 µM | 0.01 µM | 0.3 µM | >100 µM | >100 µM | 5.2 µM | 1.7 µM |
| COc1ccc(-c2coc3cc(O)ccc3c2=O)c(OC)c1O [KHRINONE E] | >100 µM | >100 µM | >100 µM | 4.7 µM | 5.9 µM | >100 µM | >100 µM | >100 µM |
| COc1cc(O)c(-c2coc3cc(O)cc(O)c3c2=O)cc1O [KHRINONE B] | >100 µM | >100 µM | >100 µM | >100 µM | >100 µM | >100 µM | >100 µM | >100 µM |
| COc1ccc([C@@]2(O)COc3cc(O)ccc3C2=O)c(O)c1O [ISODARPARVINOL B] | >100 µM | >100 µM | >100 µM | >100 µM | 1.2 µM | 3.4 µM | >100 µM | >100 µM |
| COc1ccc(C2COc3cc(O)ccc3C2=O)c(OC)c1OC (stereo unspecified) | 3.3 µM | >100 µM | 6.1 µM | 2.5 µM | >100 µM | >100 µM | 46.3 µM | >100 µM |
| COc1cc(O)c([C@@H]2COc3cc(O)ccc3C2)cc1OC | >100 µM | >100 µM | 0.02 µM | 1.1 µM | >100 µM | >100 µM | 0.2 µM | >100 µM |
